According to ChEMBL document CHEMBL1157145, “Cytotoxic activity of proflavine diureas: synthesis, antitumor, evaluation and DNA binding properties of 1',1''-(acridin-3,6-diyl)-3',3''-dialkyldiureas” (Bioorg Med Chem, 2008):
Calls of active or inactive are those of the source. The calls are words filed in the database; no cut-off is given here.

Key:
HCT-116 [1] = assay: Cell cycle arrest in human HCT116 cells assessed as accumulation at G2/M phase at 10 uM after 48 hrs; type: functional
How it was run: (§1)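 Cells seeded at 8 · 10^5 per 60 mm dish, allowed to settle 24 h (37 °C, 5% CO2), then exposed to the drug for 24 or 48 h. Adherent plus floating cells (5 · 10^5) were fixed in cold 70% ethanol at −20 °C overnight, treated with RNase A (100 µg/mL) and stained with propidium iodide (20 µg/mL) in Vindelov's solution for 30 min at RT. Flow cytometry used 488 nm excitation, FL-2 at 585 ± 21 nm, and histograms were modelled for G0/G1, S and G2/M fractions.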

DNA [2] = assay: Binding affinity to calf thymus DNA at 4 uM by fluorescence spectrophotometric titration; type: nucleic-acid assay; conditions: Bos taurus
How it was run: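 ctDNA sonicated in TE buffer, concentration taken from A260 and given in base pairs. Compound (4 µM) in 0.01 M Tris, pH 7.4, 25 °C titrated with ctDNA (0–55 µM bp) until spectra stopped changing. Excitation 424 nm, slit widths 10 nm; binding constant derived from the change in emission.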

DNA [3] = assay: Binding affinity to calf thymus DNA at 50 uM by circular dichroism spectrophotometric titration; type: nucleic-acid assay; conditions: Bos taurus
HeLa [4] = assay: Cytotoxicity against human HeLa cells after 48 hrs by MTT assay; type: functional, cell-based
HeLa [5] = assay: Cytotoxicity against human HeLa cells after 72 hrs by MTT assay; type: functional, cell-based
HCT-116 [6] = assay: Cytotoxicity against human HCT116 cells after 48 hrs by MTT assay; type: functional, cell-based; conditions: HCT-116, 48 h
HCT-116 [7] = assay: Cytotoxicity against human HCT116 cells after 72 hrs by MTT assay; type: functional, cell-based; conditions: Homo sapiens, HCT-116, 72 h
HeLa [8] = assay: Antiproliferative activity against human HeLa cells assessed as increase of floating cells in total cell population at 24 uM after 24 hrs; type: functional
How it was run: (§2)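 Cells seeded (8 · 10^5 per 60 mm dish), allowed to settle 24 h at 37 °C, 5% CO2, then treated with a single concentration for 24 or 48 h. Adherent and floating cells counted by Coulter counter. Total cell number given as % of untreated control; floating cells as % of total cell number.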

HeLa [9] = assay: Antiproliferative activity against human HeLa cells assessed as decrease in total cell population at 24 uM after 24 hrs; type: functional; design: scale not given: the % may be the effect or the level left; how it was run: as §2
HCT-116 [10] = assay: Antiproliferative activity against human HCT116 cells assessed as increase of floating cells in total cell population at 10 uM after 24 hrs; type: functional; how it was run: as §2
HCT-116 [11] = assay: Antiproliferative activity against human HCT116 cells assessed as decrease in total cell population at 10 uM after 24 hrs; type: functional; design: scale not given: the % may be the effect or the level left; how it was run: as §2
HCT-116 [12] = assay: Antiproliferative activity against human HCT116 cells assessed as increase of floating cells in total cell population at 10 uM after 48 hrs; type: functional; how it was run: as §2
HCT-116 [13] = assay: Antiproliferative activity against human HCT116 cells assessed as decrease in total cell population at 10 uM after 48 hrs; type: functional; design: scale not given: the % may be the effect or the level left; how it was run: as §2
HeLa [14] = assay: Induction of apoptosis in human HeLa cells at 24 uM after 24 hrs; type: functional
How it was run: (§3)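 After 24 or 48 h of drug exposure, all cells were collected, combining trypsinised adherent cells with floating cells from the medium. Cells (1 × 10^6) were fixed in cold 70% ethanol overnight at −20 °C and stained with DAPI (10 µg/mL) for 30 min in the dark at RT. Under fluorescence microscopy, 300 cells per sample were scored, with condensed or fragmented nuclei counted as apoptotic.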

HeLa [15] = assay: Induction of apoptosis in human HeLa cells at 24 uM after 48 hrs; type: functional; how it was run: as §3
HCT-116 [16] = assay: Induction of apoptosis in human HCT116 cells at 10 uM after 24 hrs; type: functional; how it was run: as §3
HCT-116 [17] = assay: Induction of apoptosis in human HCT116 cells at 10 uM after 48 hrs; type: functional; how it was run: as §3
HeLa [18] = assay: Cell cycle arrest in human HeLa cells assessed as accumulation at G0/G1 phase at 24 uM after 24 hrs; type: functional; how it was run: as §1
HeLa [19] = assay: Cell cycle arrest in human HeLa cells assessed as accumulation at G0/G1 phase at 24 uM after 48 hrs; type: functional; how it was run: as §1
HCT-116 [20] = assay: Cell cycle arrest in human HCT116 cells assessed as accumulation at G0/G1 phase at 10 uM after 24 hrs; type: functional
How it was run: (§4)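 Adherent plus floating cells (5 · 10^5) collected 24 or 48 h after treatment, fixed in cold 70% ethanol at −20 °C overnight, washed in PBS. RNase A (100 µg/mL) and propidium iodide (20 µg/mL) in Vindelov's solution, 30 min at RT. Flow cytometry with 488 nm excitation, emission 585 ± 21 nm; % cells per cycle phase from DNA content histograms.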

HCT-116 [21] = assay: Cell cycle arrest in human HCT116 cells assessed as accumulation at G0/G1 phase at 10 uM after 48 hrs; type: functional; how it was run: as §4
HeLa [22] = assay: Cell cycle arrest in human HeLa cells assessed as accumulation at S phase at 24 uM after 24 hrs; type: functional; how it was run: as §1
HeLa [23] = assay: Cell cycle arrest in human HeLa cells assessed as accumulation at S phase at 24 uM after 48 hrs; type: functional; how it was run: as §1
HCT-116 [24] = assay: Cell cycle arrest in human HCT116 cells assessed as accumulation at S phase at 10 uM after 24 hrs; type: functional; how it was run: as §1
HCT-116 [25] = assay: Cell cycle arrest in human HCT116 cells assessed as accumulation at S phase at 10 uM after 48 hrs; type: functional; how it was run: as §1
HeLa [26] = assay: Cell cycle arrest in human HeLa cells assessed as accumulation at G2/M phase at 24 uM after 24 hrs; type: functional; how it was run: as §1
HeLa [27] = assay: Cell cycle arrest in human HeLa cells assessed as accumulation at G2/M phase at 24 uM after 48 hrs; type: functional; how it was run: as §1
HCT-116 [28] = assay: Cell cycle arrest in human HCT116 cells assessed as accumulation at G2/M phase at 10 uM after 24 hrs; type: functional; how it was run: as §1

With `CCCNC(=O)Nc1ccc2cc3ccc(NC(=O)NCCC)cc3nc2c1.Cl` the Activity (HCT-116 [1]) was 15.11%, the K (DNA [2]) was 3.8 ×10⁵ /M and the Activity (DNA [3]) was “Active”. For the same compound, the IC50 (HeLa [4]) was 23.9 µM, the IC50 (HeLa [5]) was 29.3 µM and the IC50 (HCT-116 [6]) was 10.3 µM. The IC50 (HCT-116 [7]) was 61.5 µM, the Activity (HeLa [8]) was 3.84% and the Activity (HeLa [9]) was 91.36%. For the same compound, the Activity (HeLa [9]; in the assay text read “after 48 hrs” for “after 24 hrs”) was 89.95%, the Activity (HCT-116 [10]) was 5.48% and the Activity (HCT-116 [11]) was 86.16%. For the same compound, the Activity (HCT-116 [12]) was 4.34%, the Activity (HCT-116 [13]) was 71.3% and the Activity (HeLa [14]) was 0.89%. The Activity (HeLa [15]) was 1%, the Activity (HCT-116 [16]) was 2.22% and the Activity (HCT-116 [17]) was 2.89%. It also gave an Activity (HeLa [18]) of 62.48%, an Activity (HeLa [19]) of 72.81% and an Activity (HCT-116 [20]) of 45.07%. It also gave an Activity (HCT-116 [21]) of 57.74%, an Activity (HeLa [22]) of 24.12% and an Activity (HeLa [23]) of 17.12%. The Activity (HCT-116 [24]) was 35.8%, the Activity (HCT-116 [25]) was 27.16% and the Activity (HeLa [26]) was 13.4%. It also gave an Activity (HeLa [27]) of 10.06% and an Activity (HCT-116 [28]) of 19.14%.
